Laboratory results taken from ChEMBL document CHEMBL3774372, “Design, physico-chemical properties and biological evaluation of some new N-[(phenoxy)alkyl]- and N-{2-[2-(phenoxy)ethoxy]ethyl}aminoalkanols as anticonvulsant agents” (Bioorg Med Chem, 2016).
Active and inactive are the calls of the source.

Test system: Rattus norvegicus
Assay: Anticonvulsant activity in rat assessed as protection against maximal electric shock-induced seizures at 30 mg/kg, po measured after 1 hr
Assay type: functional, organism-based
Details: not given
Outline: (§1)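 Rats dosed ip or orally as 0.5% methylcellulose suspension; maximal electroshock at listed time. Protection = abolition of hindlimb tonic extension; 4 rats per group, scored protected/tested.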

| SMILES | Activity |
| --- | --- |
| Cc1cc(C)c(OCCNC(C)CO)c(C)c1 (stereo not given) | inactive |

Test system: Rattus norvegicus
Assay: Anticonvulsant activity in rat assessed as protection against maximal electric shock-induced seizures at 30 mg/kg, po measured after 2 hrs
Assay type: functional, organism-based
Details: not given
Outline: as §1

| SMILES | Activity |
| --- | --- |
| Cc1cc(C)c(OCCNC(C)CO)c(C)c1 (stereo not given) | inactive |

Test system: Rattus norvegicus
Assay: Anticonvulsant activity in rat assessed as protection against maximal electric shock-induced seizures at 30 mg/kg, po measured after 4 hrs
Assay type: functional, organism-based
Details: not given
Outline: as §1

| SMILES | Activity |
| --- | --- |
| Cc1cc(C)c(OCCNC(C)CO)c(C)c1 (stereo not given) | inactive |

Test system: Rattus norvegicus
Assay: Neurotoxicity in rat at 30 mg/kg, po after […] by rotarod test
Assay type: toxicity, organism-based
Details: in vivo

| SMILES | Activity |
| --- | --- |
| Cc1cc(C)c(OCCNC(C)CO)c(C)c1 (stereo not given) | Non-toxic |

Test system: Rattus norvegicus
Assay: Neurotoxicity in rat at 30 mg/kg, po after 0.5 hrs by rotarod test
Assay type: toxicity, organism-based
Details: in vivo

| SMILES | Activity |
| --- | --- |
| Cc1cc(C)c(OCCNC(C)CO)c(C)c1 (stereo not given) | Non-toxic |

Test system: Rattus norvegicus
Assay: Neurotoxicity in rat at 30 mg/kg, po after 1 hr by rotarod test
Assay type: toxicity, organism-based
Details: in vivo

| SMILES | Activity |
| --- | --- |
| Cc1cc(C)c(OCCNC(C)CO)c(C)c1 (stereo not given) | Non-toxic |

Test system: Rattus norvegicus
Assay: Neurotoxicity in rat at 30 mg/kg, po after 2 hrs by rotarod test
Assay type: toxicity, organism-based
Details: in vivo

| SMILES | Activity |
| --- | --- |
| Cc1cc(C)c(OCCNC(C)CO)c(C)c1 (stereo not given) | Non-toxic |

Test system: Rattus norvegicus
Assay: Neurotoxicity in rat at 30 mg/kg, po after 4 hrs by rotarod test
Assay type: toxicity, organism-based
Details: in vivo

| SMILES | Activity |
| --- | --- |
| Cc1cc(C)c(OCCNC(C)CO)c(C)c1 (stereo not given) | Non-toxic |

Test system: Mus musculus
Assay: Anticonvulsant activity in mouse assessed as protection against maximal electric shock-induced seizures at 30 mg/kg, ip measured after 0.5 hrs
Assay type: functional, organism-based
Details: not given
Outline: (§2)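 Mice dosed ip with suspension in 0.5% methylcellulose; maximal electroshock applied at the listed time after dosing. Protection = abolition of hindlimb tonic extension component of seizure; reported as animals protected/animals tested.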

| SMILES | Activity |
| --- | --- |
| CCC(CO)NCCOc1cccc(C)c1C (stereo not given) | inactive |
| Cc1cccc(OCCNC(C)(C)CO)c1C | inactive |
| Cc1cc(C)c(OCCNC(C)CO)c(C)c1 (stereo not given) | inactive |

Test system: Mus musculus
Assay: Anticonvulsant activity in mouse assessed as protection against maximal electric shock-induced seizures at 30 mg/kg, ip measured after 4 hrs
Assay type: functional, organism-based
Details: not given
Outline: as §2

| SMILES | Activity |
| --- | --- |
| CCC(CO)NCCOc1cccc(C)c1C (stereo not given) | inactive |
| Cc1cccc(OCCNC(C)(C)CO)c1C | inactive |
| Cc1cc(C)c(OCCNC(C)CO)c(C)c1 (stereo not given) | inactive |

Test system: Mus musculus
Assay: Anticonvulsant activity in mouse assessed as protection against maximal electric shock-induced seizures at 100 mg/kg, ip measured after 0.5 hrs
Assay type: functional, organism-based
Details: not given
Outline: as §2

| SMILES | Activity |
| --- | --- |
| CCC(CO)NCCOc1cccc(C)c1C (stereo not given) | Active |
| Cc1cccc(OCCNC(C)(C)CO)c1C | Active |
| Cc1cc(C)c(OCCNC(C)CO)c(C)c1 (stereo not given) | Active |

Test system: Mus musculus
Assay: Anticonvulsant activity in mouse assessed as protection against maximal electric shock-induced seizures at 100 mg/kg, ip measured after 4 hrs
Assay type: functional, organism-based
Details: not given
Outline: as §2

| SMILES | Activity |
| --- | --- |
| CCC(CO)NCCOc1cccc(C)c1C (stereo not given) | inactive |
| Cc1cccc(OCCNC(C)(C)CO)c1C | inactive |
| Cc1cc(C)c(OCCNC(C)CO)c(C)c1 (stereo not given) | inactive |

Test system: Mus musculus
Assay: Anticonvulsant activity in mouse assessed as protection against subcutaneous pentylenetetrazol-induced seizures at 30 mg/kg, ip measured after 0.5 hrs
Assay type: functional, organism-based
Details: not given
Outline: (§3)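 Mice dosed ip as 0.5% methylcellulose suspension; pentylenetetrazole 85 mg/kg in 0.9% NaCl injected subcutaneously into posterior midline, animals watched at least 30 min. Protection = no threshold seizure (single clonic spasm episode lasting ≥5 s); scored protected/tested.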

| SMILES | Activity |
| --- | --- |
| CCC(CO)NCCOc1cccc(C)c1C (stereo not given) | inactive |
| Cc1cccc(OCCNC(C)(C)CO)c1C | inactive |
| Cc1cc(C)c(OCCNC(C)CO)c(C)c1 (stereo not given) | inactive |

Test system: Mus musculus
Assay: Anticonvulsant activity in mouse assessed as protection against subcutaneous pentylenetetrazol-induced seizures at 100 mg/kg, ip measured after 0.5 hrs
Assay type: functional, organism-based
Details: not given
Outline: as §3

| SMILES | Activity |
| --- | --- |
| CCC(CO)NCCOc1cccc(C)c1C (stereo not given) | inactive |
| Cc1cccc(OCCNC(C)(C)CO)c1C | inactive |
| Cc1cc(C)c(OCCNC(C)CO)c(C)c1 (stereo not given) | inactive |

Test system: Mus musculus
Assay: Anticonvulsant activity in mouse assessed as protection against subcutaneous pentylenetetrazol-induced seizures at 30 mg/kg, ip measured after 4 hrs
Assay type: functional, organism-based
Details: not given
Outline: as §3

| SMILES | Activity |
| --- | --- |
| CCC(CO)NCCOc1cccc(C)c1C (stereo not given) | inactive |
| Cc1cccc(OCCNC(C)(C)CO)c1C | inactive |
| Cc1cc(C)c(OCCNC(C)CO)c(C)c1 (stereo not given) | inactive |

Test system: Mus musculus
Assay: Anticonvulsant activity in mouse assessed as protection against subcutaneous pentylenetetrazol-induced seizures at 100 mg/kg, ip measured after 4 hrs
Assay type: functional, organism-based
Details: not given
Outline: as §3

| SMILES | Activity |
| --- | --- |
| CCC(CO)NCCOc1cccc(C)c1C (stereo not given) | inactive |
| Cc1cccc(OCCNC(C)(C)CO)c1C | inactive |
| Cc1cc(C)c(OCCNC(C)CO)c(C)c1 (stereo not given) | inactive |

Test system: Mus musculus
Assay: Neurotoxicity in mouse at 30 mg/kg, ip after 0.5 hrs by rotarod test
Assay type: toxicity, organism-based
Details: in vivo
Outline: (§4)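 Mice were dosed ip with compound suspended in 0.5% methylcellulose. Rotarod: a 1 in. knurled rod turning at 6 rpm. Neurotoxicity was scored as failure to stay on the rod for at least 1 min in each of three trials. Results are given as the number of animals affected out of the number tested.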

| SMILES | Activity |
| --- | --- |
| CCC(CO)NCCOc1cccc(C)c1C (stereo not given) | Non-toxic |
| Cc1cccc(OCCNC(C)(C)CO)c1C | Non-toxic |
| Cc1cc(C)c(OCCNC(C)CO)c(C)c1 (stereo not given) | Non-toxic |

Test system: Mus musculus
Assay: Neurotoxicity in mouse at 30 mg/kg, ip after 4 hrs by rotarod test
Assay type: toxicity, organism-based
Details: in vivo
Outline: as §4

| SMILES | Activity |
| --- | --- |
| CCC(CO)NCCOc1cccc(C)c1C (stereo not given) | Non-toxic |
| Cc1cccc(OCCNC(C)(C)CO)c1C | Non-toxic |
| Cc1cc(C)c(OCCNC(C)CO)c(C)c1 (stereo not given) | Non-toxic |

Test system: Mus musculus
Assay: Neurotoxicity in mouse at 100 mg/kg, ip after 0.5 hrs by rotarod test
Assay type: toxicity, organism-based
Details: in vivo
Outline: as §4

| SMILES | Activity |
| --- | --- |
| CCC(CO)NCCOc1cccc(C)c1C (stereo not given) | Toxic |
| Cc1cc(C)c(OCCNC(C)CO)c(C)c1 (stereo not given) | Toxic |

Test system: Mus musculus
Assay: Neurotoxicity in mouse at 100 mg/kg, ip after 4 hrs by rotarod test
Assay type: toxicity, organism-based
Details: in vivo
Outline: as §4

| SMILES | Activity |
| --- | --- |
| CCC(CO)NCCOc1cccc(C)c1C (stereo not given) | Non-toxic |
| Cc1cccc(OCCNC(C)(C)CO)c1C | Non-toxic |
| Cc1cc(C)c(OCCNC(C)CO)c(C)c1 (stereo not given) | Non-toxic |

Test system: Mus musculus
Assay: Neurotoxicity in mouse at 300 mg/kg, ip after 0.5 hrs by rotarod test
Assay type: toxicity, organism-based
Details: in vivo
Outline: as §4

| SMILES | Activity |
| --- | --- |
| Cc1cccc(OCCNC(C)(C)CO)c1C | Toxic |
| Cc1cc(C)c(OCCNC(C)CO)c(C)c1 (stereo not given) | Toxic |
